The values below come from PubChem BioAssay AID624466 (The Scripps Research Institute Molecular Screening Center, 2012).

The campaign covered roughly 360,000 compounds. About 5,400 (1.5%) were called active. What follows is part of a selection rich in actives, with near analogues and random picks from the rest. Unmarked numbers belong to inactive results.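 How the source made its calls: active means inhibition above a per-plate cutoff, the mean inhibition of test compounds on that plate plus 3 SD (cut at about 49% in these data); inactive means the rest.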

Chain of Trace amine-associated receptor 1 (Homo sapiens) (Q96RJ0 whole entry, looked up): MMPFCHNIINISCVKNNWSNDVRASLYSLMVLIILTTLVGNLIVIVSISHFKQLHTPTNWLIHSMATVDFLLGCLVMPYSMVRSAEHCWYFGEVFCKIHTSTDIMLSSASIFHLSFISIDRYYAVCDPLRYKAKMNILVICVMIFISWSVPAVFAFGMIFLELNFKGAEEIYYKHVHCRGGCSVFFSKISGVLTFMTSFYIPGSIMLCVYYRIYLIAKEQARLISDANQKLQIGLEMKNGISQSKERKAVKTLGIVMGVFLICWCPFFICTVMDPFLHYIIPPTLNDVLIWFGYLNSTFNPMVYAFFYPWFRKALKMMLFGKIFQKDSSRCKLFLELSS

The test concerns the target Trace amine-associated receptor 1 (Homo sapiens) (UniProt Q96RJ0). Put plainly: human TAAR1 antagonists, primary screen, Fluo-8 calcium fluorescence, CHO RD-HGA16 cells (AID 624466).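 Further: 0% = DMSO plus EC80 beta-PEA response and 100% = DMSO alone without agonist.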 The following applies: CHO RD-HGA16 TAAR1, Fluo-8 calcium fluorescence, antagonist; at 3 µM; hits give high values. The gist of the method: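 Assay system: RD-HGA16 CHO cells with stable hTAAR1 and Gα16 / Reagent: EC80 β-phenethylamine stimulus / Doses: 3 µM, single point / Timing: dye loading 75 min at 37 °C, then 30 min room temperature / Measured by: Fluo-8 intracellular calcium dye fluorescence, real-time kinetic reads / Controls: vehicle wells and EC80 agonist wells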
Broadly, the inhibition is the drop in the measured response relative to a control, in per cent. Regarding `CCOC(=O)c1cc2cc(OC)ccc2n1C1CCN(C)CC1`, the inhibition was -4.73%.

On to `CC(=O)OC[C@@H]1CN(Cc2ccccc2)C[C@H](n2cnc3c(NCc4ccco4)ncnc32)O1`, for which the inhibition is -4.46%. For `O=C(COc1ccc(Cl)cc1)NC(=S)Nc1ccccc1N1CCOCC1` the value was -2.14%; for `C/C(=N/O)c1ccc(N2C(=O)C3C4C=CC(C3C2=O)C2C3C(=O)N(c5ccc(/C(C)=N/O)cc5)C(=O)C3C42)cc1` (stereo unspecified), -2.86%. As for `COc1ccc(OCCNC(=O)c2cc(C3CC3)nc3c2cnn3C(C)C)cc1`, the inhibition is 48.8% (active). For `CSc1ccc(S(=O)(=O)N2CCC(C(=O)NCc3ccncc3)CC2)cc1` the value was -9.01%; for `CSc1ccc(Oc2cccc3c2S(=O)(=O)N([C@H](C)c2ccccc2)C[C@@H](COCc2ccccc2)O3)cc1C`, 5.23%; for `O=C(NCc1ccccn1)[C@@H]1CCCN1C(=O)[C@@H]1CCCN1C(=O)c1ccccc1`, -3.32%. The same measure for `O=C(C(=O)N1CCC(CNS(=O)(=O)Cc2ccccc2)CC1)c1cc2ccccc2o1`: -11.1%; for `Cc1cc2nc3c(=O)[nH]c(=O)nc-3n(C[C@H](O)[C@H](O)[C@H](O)CO)c2cc1C`: 18.8%; for `COC(=O)[C@]12C[C@H](CC(=O)NCc3ccc(OC)c(OC)c3)C(=O)N(Cc3ccccc3)C1=C[C@H](C(C)C)O[C@@H]2C1CC1`: -4.52%. The same measure for `COc1ccc(CNC(=O)CN(Cc2ccccc2Cl)C(=O)c2csnn2)cc1`: 10.7%; for `O=C(NN=Cc1ccco1)C(=O)Nc1ccc(Cl)c([N+](=O)[O-])c1`: 8.28%; for `Cc1nnsc1S(=O)(=O)Cc1ccccc1Cl`: -3.1%.

For the compound `Nc1ccn([C@@H]2O[C@H](C(=O)N[C@H]3CCCCNC3=O)[C@@H](O)[C@H]2O)c(=O)n1`, the inhibition is 21.5%. For `Cn1c(-c2ccc(F)cc2)cnc1SCC(=O)NCc1ccco1` the value was -3.37%; for `CN1/C(=C\C(=O)c2oc3ccccc3c2N)C(C)(C)c2ccccc21`, 51.5% (active); for `Cc1noc(C)c1S(=O)(=O)N(CC(=O)NCc1ccc(Cl)cc1)c1ccc2c(c1)OCO2`, -0.54%. As for `CC(C)(C)Nc1c(N)c(=O)oc2ccccc12`, the inhibition is 15%.

For `Oc1ccc(/C=N/Nc2nc(-c3ccccc3F)nc3ccccc23)c(O)c1`, the inhibition was 82.1% (active). For the compound `CS(=O)(=O)N1CCc2cc(C(=O)Nc3ccccc3Br)ccc21`, the inhibition is 23.9%. The same measure for `O=C(CSc1nc(-c2ccco2)cc(C(F)(F)F)n1)NCc1cccs1`: 58.2% (active); for `Cc1ccccc1OCC(=O)Nc1ccc(N2CCN(C(=O)C(C)C)CC2)c(Cl)c1`: 51.1% (active). On to `O=C(N/N=C/c1ccc(OCC2COCCO2)cc1)c1ccc(Br)cc1` (stereo unspecified), for which the inhibition is 18.2%.

As to `Cc1cc(S(=O)(=O)N2CCOCC2)ccc1OCC(=O)Nc1cccc(C(F)(F)F)c1`, the inhibition is 30.6%. Consider `O=C(NN=Cc1ccc2c(c1)CCC2)c1ccccc1O`, for which the inhibition was 10.7%. For `C/C(=N\N1CCN(Cc2ccc(C)cc2)CC1)c1ccco1`, the inhibition was -4.82%. As for `Cc1ccc2nc(-c3ccc(CN4CCC(n5cc(-c6ccccc6)[nH]c5=O)CC4)cc3)c(-c3ccccc3)nc2c1`, the inhibition is 14.1%. For `COCOCCn1cc(CN2CCS(=O)(=O)N(Cc3ccc(-c4cccc(N(C)C)c4)cc3)C(CC(C)C)C2=O)nn1` (stereo unspecified) the value was 1.52%; for `C=CC[C@]12C[C@@]3(O[C@H](c4ccc(C(F)(F)F)cc4)N=C3C[C@H](c3ccc(OC)cc3)[C@H]1C)N(C1CCN(Cc3ccccc3)CC1)C2=O`, -52.6%; for `C[C@H](O)[C@@H]1C(=O)N2CCc3c([nH]c4c(-c5ccc6c(c5)OCO6)cccc34)[C@@H]2C[C@@H]1N(C)C(=O)c1ccco1`, 60.8% (active).

Consider `O=C(Nc1ccc(F)cc1)C(CCc1ccccc1)N1CCN(CC(=O)N2CCCC2)CC1` (stereo unspecified), for which the inhibition was 4.42%. For `O=S1(=O)CC(N2CCN(Cc3ccccc3F)CC2)CN1Cc1cn(Cc2cccc(C(F)(F)F)c2)nn1` (stereo unspecified) the value was -13%.

Turning to `CC(C)N(Cc1ccccc1)C(=O)COC(=O)c1ccccc1SCC(=O)N1CCCC1`, the inhibition was 64% (active).

`O=C(C1=C[C@H](C2CC2)C[C@H](OCc2ccc(CO)cc2)O1)N1CCN(Cc2ccccc2)CC1`: the inhibition was 1.78%.

Consider `Cc1ccc([C@@H]2CC=C(C(=O)O)[C@H](c3cccc(Cl)c3)N2S(=O)(=O)c2ccc(C)cc2)cc1`, for which the inhibition was 29.7%. For `Cc1cc(C)n2nc(C(=O)Oc3ccc4c(c3)OCO4)nc2n1` the value was 2.03%; for `Fc1ccc(NC(=S)N2CCc3[nH]c4ccccc4c3C2)cc1`, 60.8% (active). For `CC1(C)CC(=O)C2=C(C1)Nc1cc(C(=O)c3ccccc3)ccc1NC2c1ccccn1` (stereo unspecified) the value was -12.4%; for `O=C(NN1C(=O)C2C3C=CC(C4CC34)C2C1=O)c1ccc(Cl)cc1` (stereo unspecified), 1.86%; for `Cc1c(Cl)cnc(NC(=O)COC(=O)c2ccc(S(=O)(=O)NCc3ccco3)cc2)c1Cl`, -10.1%. Regarding `COc1ccc(C(=O)Nc2nc(-c3ccc(S(=O)(=O)N4CCOCC4)cc3)cs2)cc1`, the inhibition is 60.4% (active). With `O=C(CCc1ccccc1)Nc1cccc(-c2nnc(-c3ccco3)o2)c1`, the inhibition is 56.8% (active). For `O=C(CSc1nc(-c2ccco2)cc(C(F)(F)F)n1)N1CCc2ccccc2C1`, the inhibition was -4.26%.

For `O=C(O)CC/C(=C\c1cc2c(cc1Br)OCO2)c1nc2ccccc2s1`, the inhibition was -13.4%.

Turning to `S=C(Nc1ccc(Br)cc1)NC1CCN(Cc2ccccc2)CC1`, the inhibition is 51.4% (active). In the case of `C/C(=N\Nc1ccccc1)c1cccs1`, the inhibition was 8.01%. On to `O=C(N/N=C/c1ccccn1)c1cccc(NC(=O)c2ccc(Cl)cc2)c1`, for which the inhibition was 56.6% (active). The same measure for `Cc1nn(-c2ccccc2)c(C)c1NC(=O)CCl`: -8.39%. For the compound `Cc1nc2c(C(=O)NCc3cccs3)cnn2c(C)c1Cc1ccc(F)cc1`, the inhibition is 9.05%. With `Cn1c(C(=O)NCCN2CCc3ccccc3C2)cc2c(=O)[nH]c3ccccc3c21`, the inhibition was 4.74%.

Regarding `O=C(CN1CCN(S(=O)(=O)c2cccc(Cl)c2)CC1)N1CCCCC1`, the inhibition is 6.11%. In the case of `O=C(COc1ccc(Cl)cc1)NCCSc1ccccc1`, the inhibition is 0.81%.

With `O=C(NCCc1ccccc1)C1CC1`, the inhibition was 1.61%.

Consider `O=S1(=O)CC(N2CCN(Cc3ccccc3F)CC2)CN1Cc1cn(Cc2ccccc2)nn1` (stereo unspecified), for which the inhibition was -11.1%. Consider `COc1ccc(-c2nc3cnccn3c2NC(C)(C)CC(C)(C)C)cc1O`, for which the inhibition is 48.6% (active).
